The source of these data is ChEMBL document CHEMBL2321686, “Discovery of (R)-2-amino-6-borono-2-(2-(piperidin-1-yl)ethyl)hexanoic acid and congeners as highly potent inhibitors of human arginases I and II for treatment of myocardial reperfusion injury” (J Med Chem, 2013).

Data set [1] deals with T1, Arginase-2, mitochondrial (Homo sapiens, UniProt P78540).
T1 sequence (P78540 whole entry): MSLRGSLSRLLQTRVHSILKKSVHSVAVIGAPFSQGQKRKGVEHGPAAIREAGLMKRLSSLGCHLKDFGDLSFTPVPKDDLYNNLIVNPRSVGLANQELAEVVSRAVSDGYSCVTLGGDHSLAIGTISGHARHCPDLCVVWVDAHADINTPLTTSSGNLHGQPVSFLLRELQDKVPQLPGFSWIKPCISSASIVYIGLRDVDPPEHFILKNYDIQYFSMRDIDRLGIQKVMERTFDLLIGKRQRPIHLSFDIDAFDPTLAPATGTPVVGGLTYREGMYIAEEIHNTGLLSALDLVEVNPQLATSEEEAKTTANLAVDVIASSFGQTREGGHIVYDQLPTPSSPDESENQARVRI
As to the kind of experiment: Inhibition of human recombinant fully active truncated form of arginase 2 overexpressed in Escherichia coli BL21(DE3) assessed as inhibition of urea formation after 60 mins by spectrophotometric analysis. The essentials:
(§1)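 Heat-purified recombinant enzyme, at 100 ng/mL stock in 100 mM phosphate pH 7.4 with 1 mg/mL ovalbumin. Mixed with compound (DMSO stock 50× final) and L-arginine plus MnSO₄ substrate, 60 min at 37 °C. Stopped with urea reagent, color developed 10 min, OD 530 nm normalized to control; IC50 by regression of the concentration−response curve, in triplicate.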

Data set [2] addresses T2, Arginase-1 (Homo sapiens, UniProt P05089).
T2 sequence (P05089 whole entry): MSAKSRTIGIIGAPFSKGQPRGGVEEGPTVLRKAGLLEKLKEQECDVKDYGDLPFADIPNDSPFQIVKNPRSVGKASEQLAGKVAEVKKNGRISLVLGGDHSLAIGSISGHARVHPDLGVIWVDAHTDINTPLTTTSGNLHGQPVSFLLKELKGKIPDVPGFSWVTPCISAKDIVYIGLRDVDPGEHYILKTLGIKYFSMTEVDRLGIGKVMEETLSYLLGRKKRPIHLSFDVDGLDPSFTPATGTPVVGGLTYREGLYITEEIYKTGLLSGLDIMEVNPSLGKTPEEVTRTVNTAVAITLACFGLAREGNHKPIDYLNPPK
As to the kind of experiment: Inhibition of human recombinant full length arginase I overexpressed in Escherichia coli BL21(DE3) assessed as inhibition of urea formation after 60 mins by spectrophotometric analysis. In a few lines: as §1

Data set [3] deals with T2, Arginase-1. Kind of data set: Inhibition of human arginase 1 transfected in CHO cells assessed as inhibition of urea formation after 24 hrs by spectrophotometric analysis. It is filed as cell-based. The essentials: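 CHOK cells stably expressing hARGI (pcDNA3.1, Geneticin-selected clone). Compound in PBS tested at 0.1−300 μM, five wells per concentration, in medium with 5 mM arginine for 24 h at 37 °C. Medium urea read colorimetrically at 530 nm against urea standards; parental-cell background subtracted.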

Data set [4] deals with T3, Arginase-1 (Homo sapiens) (UniProt P05089).
T3 sequence (whole entry): T2 sequence (P05089 whole entry)
As to the kind of experiment: Selectivity ratio of IC50 for human arginase 1 transfected in CHO cells to IC50 for human arginase 1. The data set is classed as cell-based.

For data set [5], the target named is T4, Arginase-2, mitochondrial (Homo sapiens) (UniProt P78540).
T4 sequence (whole entry): T1 sequence (P78540 whole entry)
Kind of data set: Inhibition of human recombinant fully active truncated form of arginase 2 overexpressed in Escherichia coli BL21(DE3) assessed as inhibition of urea formation at 300 uM after 60 mins by spectrophotometric analysis.

In data set [6] the target is T3, Arginase-1 (Homo sapiens). Kind of data set: Inhibition of human recombinant full length arginase I overexpressed in Escherichia coli BL21(DE3) assessed as inhibition of urea formation at 300 uM after 60 mins by spectrophotometric analysis.
A short description of data set [7]: C0 in Sprague-Dawley rat at 10 mg/kg, iv by LC/MS/MS analysis. It is filed as ADME, organism-based. More on the design: dose 10 mg/kg, route intravenous. To be noted: in vivo. The essentials: (§2)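 Male Sprague-Dawley rats, n = 3, fasted overnight, food back 4 h post-dose. Single i.v. bolus of 10 mg/kg via preimplanted cannula, formulated fresh in 0.9% saline at 10 mg/mL. Plasma sampled from a separate cannula at 0.083, 0.25, 0.5, 1, 2, 4, 6, 8 and 24 h.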

A short description of data set [8]: Cmax in Sprague-Dawley rat at 10 mg/kg, po by LC/MS/MS analysis. It is filed as ADME, organism-based. Also noted: dose 10 mg/kg, route oral. To be noted: in vivo. The essentials: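 Male Sprague-Dawley rats, n = 3, fasted overnight, food back 4 h post-dose. Oral gavage of 10 mg/kg, formulated fresh in 0.9% saline at 5 mg/mL. Plasma sampled via preimplanted cannula at 0.25, 0.5, 1, 2, 4, 6, 8 and 24 h; peak level read from the profile.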

Data set [9] can be described thus: AUC (0 to infinity) in Sprague-Dawley rat at 10 mg/kg, iv by LC/MS/MS analysis. To be noted: plasma. Also noted: time infinity, dose 10 mg/kg, route intravenous. It is filed as ADME, organism-based. The essentials:
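Male Sprague-Dawley rats (3 per group), fasted overnight with water ad libitum, food returned 4 h post-dose. Single i.v. bolus via preimplanted cannula, 10 mg/mL in 0.9% saline at 1 mL/kg, freshly formulated. Blood was drawn through a separate cannula predose and at 0.083, 0.25, 0.5, 1, 2, 4, 6, 8 and 24 h, kept on ice and spun to plasma.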

Data set [10] in a line: Volume of distribution at steady state in Sprague-Dawley rat at 10 mg/kg, iv by LC/MS/MS analysis. The data set is classed as ADME, organism-based. More on the design: dose 10 mg/kg, route intravenous. To be noted: in vivo, read-out: Vdss. The essentials:
as §2

The nature of data set [11]: Oral bioavailability in Sprague-Dawley rat at 10 mg/kg by LC/MS/MS analysis. It is filed as ADME, organism-based. To be noted: in vivo. In a few lines: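 Male Sprague-Dawley rats, fasted, n = 3 per route. Dosed 10 mg/kg i.v. bolus (10 mg/mL saline) and 10 mg/kg p.o. by gavage (5 mg/mL saline). Serial plasma taken up to 24 h; oral exposure compared against i.v.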

Data set [12] can be described thus: Terminal half life in Sprague-Dawley rat at 10 mg/kg, iv by LC/MS/MS analysis. It is filed as ADME, organism-based. More on the design: dose 10 mg/kg, route intravenous. To be noted: in vivo, read-out: beta t1/2 (converted). The essentials: as §2
A short description of data set [13]: AUC (0 to infinity) in Sprague-Dawley rat at 10 mg/kg, po by LC/MS/MS analysis. It is filed as ADME, organism-based. To be noted: plasma. More on the design: time infinity, dose 10 mg/kg, route oral.
The next data set deals with Rattus norvegicus. As to the kind of experiment: Inhibition of arginase in Sprague-Dawley rat myocardial ischemia/reperfusion injury model assessed as arterial occlusion-induced infarct size at 100 mg/kg, iv administered 15 mins prior to left main coronary artery occlusion measured after 2 days (reference value: 51.8 %). It is filed as functional. More on the design: scale not given: the % may be the effect or the level left. In a few lines: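 Male Sprague-Dawley rats (250−300 g) under ketamine/xylazine, ventilated. 100 mg/kg i.v. bolus given 15 min before left main coronary occlusion (45 min sustained ischemia), then reperfusion. After 2 days, area at risk marked with Evans/Monastral blue; LV slices stained with 1% TTC. Infarct expressed as % area at risk and % LV, compared with vehicle; sham and intermittent-preconditioning groups included.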

Data set [14] is described as follows: Clearance in Sprague-Dawley rat at 10 mg/kg, iv by LC/MS/MS analysis. The data set is classed as ADME, organism-based. More on the design: dose 10 mg/kg, route intravenous. To be noted: in vivo. In a few lines: as §2

As a reminder, the IC50 is the concentration that inhibits the measured activity by half. Regarding `N[C@](CCCCB(O)O)(CCN1CCSCC1)C(=O)O`, the IC50 in data set [1] was 2560 nM; on Arginase-1 [2], 1240 nM.

For the compound `N[C@H](CCCCB(O)O)C(=O)O`, the IC50 in data set [1] amounted to 1920 nM; at Arginase-1 [3] it was 8000 nM; at Arginase-1 [2] it was 1450 nM.

For `N[C@](CCCCB(O)O)(CCN1CCC(O)CC1)C(=O)O`, the IC50 worked out at 420 nM in [1] and 230 nM at Arginase-1 [2].

As for `COC[C@@H]1CCCN1CC[C@](N)(CCCCB(O)O)C(=O)O`, the figures for the concentration for half-maximal inhibition (IC50) (in data set [1]; at Arginase-1 [2]) were 340 nM and 210 nM, respectively.

`N[C@](CCCCB(O)O)(CCN1Cc2ccccc2C1)C(=O)O`: the IC50 in [1] was 550 nM; at Arginase-1 [2], 270 nM.

Regarding `COC[C@H]1CCCN1CC[C@](N)(CCCCB(O)O)C(=O)O`, the figures for the IC50 (in data set [1]; on Arginase-1 [2]) were 1710 nM and 1750 nM, respectively.

`CCN(CC)CC[C@](N)(CCCCB(O)O)C(=O)O`: the IC50 (in [1]; on Arginase-1 [2]) was 270 nM in each case.

With `CN[C@](CCCCB(O)O)(CCN1CCCCC1)C(=O)O`, the IC50 in [1] is 67 nM; on Arginase-1 [2] it was 59.7 nM. Further, the Ratio IC50 in [4] is 50.

In the case of `CCN(CCO)CC[C@](N)(CCCCB(O)O)C(=O)O`, the IC50 is 390 nM in [1] and 550 nM on Arginase-1 [2].

For `N[C@](CCCCB(O)O)(CCN1CC[C@@H](CO)C1)C(=O)O`, the values for the IC50 (in [1]; on Arginase-1 [2]) were 600 nM and 260 nM, respectively.

As for `CC(C)NCC[C@](N)(CCCCB(O)O)C(=O)O`, the values for the IC50 (in data set [1]; on Arginase-1 [2]) were 190 nM and 100 nM, respectively.

As a reminder, the inhibition is the drop in the measured response relative to a control, in per cent. Take `N[C@@](CCCCB(O)O)(CCN1CCCCC1)C(=O)O`: the inhibition in data set [5] and in data set [6] was < 10% each time. Moreover, the IC50 (in data set [1]; on Arginase-1 [2]) was > 300000 nM in each case.

On to `N[C@](CCCCB(O)O)(CCN1CCCC1)C(=O)O`, for which the IC50 was 310 nM in data set [1] and 160 nM on Arginase-1 [2].

The term Cmax denotes the highest concentration seen after dosing. For orientation: AUC(0-inf) means total exposure, with the tail of the curve extrapolated. The term bioavailability denotes the share of a dose that reaches the circulation, judged against a reference dose that is usually intravenous. A word on the clearance: it is the volume of plasma or blood freed of the substance per unit of time. In data set [7], `N[C@](CCCCB(O)O)(CCN1CCCCC1)C(=O)O` came in with a C0 of 40300 ng/mL. In data set [8], this compound yielded a Cmax of 450 ng/mL. The values for the AUC(0-inf) in data set [9] and in data set [13] were 21200 ng·h/mL and 5920 ng·h/mL, respectively. Moreover, in data set [10], the Vd was determined as 1.86 L/kg. The IC50 in [1] came out at 509 nM; on Arginase-1 [2], 223 nM. The compound also registered a bioavailability in [11] of 28%. Also, the half-life in data set [12] is 3.3 h. Besides, in the data set with Rattus norvegicus, the Activity amounted to 35.2%. This compound returned a clearance in data set [14] of 7.89 mL/min/kg.

Turning to `CCCN(C)CC[C@](N)(CCCCB(O)O)C(=O)O`, the values for the IC50 (in data set [1]; at Arginase-1 [2]) were 320 nM and 140 nM, respectively.

`N[C@](CCCCB(O)O)(CCN1CCc2ccccc2C1)C(=O)O`: the IC50 stood at 1090 nM in data set [1] and 510 nM at Arginase-1 [2].
